# Data from ChEMBL document CHEMBL4689842, “EUbOPEN Chemogenomics Library wave 1” (2021).
# Tests used:
# Format in all cases: toxicity, cell-based
# U2OS = test: Incucyte cell viability with U2OS; details: human, 10 µM, compound concentration 10 uM; also: filed as whole numbers so only -1 and 0 and 1 occur
# HEK-293T = test: Incucyte cell viability with HEK293T; details: human, 10 µM, compound concentration 10 uM; also: filed as whole numbers so only -1 and 0 and 1 occur
# Fibroblast [1] = test: Incucyte cell viability with human fibroblast; details: 10 µM, compound concentration 10 uM; also: filed as whole numbers so only -1 and 0 and 1 occur
# Fibroblast [2] = test: Multiplex assay against human fibroblast
# Procedure, shortened: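 Values for tubulin, mitochondrial-mass and membrane-permeability phenotypes are per cents of cells with healthy nuclei. These cells were identified by CellPathfinder machine-learning gating of live cells that had been stained at seeding with Hoechst33342, BioTracker Green Microtubule Cytoskeleton Dye, MitoTracker Red and Annexin V Alexa Fluor 680 and imaged on a CQ1 microscope at 37°C and 5% CO2 after compound addition. The gating first set Hoechst high-intensity objects apart from normal cells, then split normal cells into healthy, pyknosed or fragmented nuclei, and pyknosed cells into mitotic or apoptotic.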
# [3] = 6 h, replicate number 1, timepoint 6 hours
# [4] = 12 h, replicate number 1, timepoint 12 hours
# [5] = 18 h, replicate number 1, timepoint 18 hours
# [6] = 24 h, replicate number 1, timepoint 24 hours
# [7] = 0 h, replicate number 1, timepoint 0 hours
# [8] = 12 h, 1 µM, compound concentration 1 uM, replicate 1
# [9] = 12 h, 1 µM, compound concentration 1 uM, replicate 2
# [10] = 12 h, 10 µM, compound concentration 10 uM, replicate 1
# [11] = 12 h, 10 µM, compound concentration 10 uM, replicate 2
# [12] = 24 h, 1 µM, compound concentration 1 uM, replicate 1
# [13] = 24 h, 1 µM, compound concentration 1 uM, replicate 2
# [14] = 24 h, 10 µM, compound concentration 10 uM, replicate 1
# [15] = 24 h, 10 µM, compound concentration 10 uM, replicate 2
structure (smiles),measurement,setting,value
CN(C)CCOc1ccc(-c2nc(-c3ccncc3)c(-c3ccc4c(c3)CC/C4=N\O)[nH]2)cc1 [SB590885],Growth Rate,"U2OS; 0 h, replicate number 2, timepoint 0 hours",1
same,Growth Rate,U2OS; [3],0
same,Growth Rate,U2OS; [4],0
same,Growth Rate,U2OS; [5],0
same,Growth Rate,U2OS; [6],0
same,Growth Rate,HEK-293T; [7],1
same,Growth Rate,HEK-293T; [3],0
same,Growth Rate,HEK-293T; [4],0
same,Growth Rate,HEK-293T; [5],0
same,Growth Rate,HEK-293T; [6],0
same,Growth Rate,Fibroblast [1]; [7],0
same,Growth Rate,"Fibroblast [1]; 18 h, replicate number 2, timepoint 18 hours",1
same,Growth Rate,Fibroblast [1]; [6],1
same,Growth Rate,"Fibroblast [1]; 24 h, replicate number 2, timepoint 24 hours",0
same,Population Apoptotic (%),Fibroblast [2]; [8],86%
same,Population Fragmented Nuclei (%),Fibroblast [2]; [8],40%
same,Population Healthy Nuclei (%),Fibroblast [2]; [8],29%
same,Population Hoechst High Intensity Objects (%),Fibroblast [2]; [8],31%
same,Population Membrane Permeable-Phenotype (%),Fibroblast [2]; [8],4%
same,Population Mitochondria Different-Phenotype (%),Fibroblast [2]; [8],1%
same,Population Mitotic Cells (%),Fibroblast [2]; [8],13%
same,Population Normal (%),Fibroblast [2]; [8],68%
same,Population Pyknosed Nuclei (%),Fibroblast [2]; [8],30%
same,Population Tubulin-Different-Phenotype (%),Fibroblast [2]; [8],12%
same,Total Cell Count,Fibroblast [2]; [8],562
same,Population Apoptotic (%),Fibroblast [2]; [9],87%
same,Population Fragmented Nuclei (%),Fibroblast [2]; [9],44%
same,Population Healthy Nuclei (%),Fibroblast [2]; [9],3%
same,Population Hoechst High Intensity Objects (%),Fibroblast [2]; [9],32%
same,Population Membrane Permeable-Phenotype (%),Fibroblast [2]; [9],10%
same,Population Mitochondria Different-Phenotype (%),Fibroblast [2]; [9],5%
same,Population Mitotic Cells (%),Fibroblast [2]; [9],12%
same,Population Normal (%),Fibroblast [2]; [9],67%
same,Population Pyknosed Nuclei (%),Fibroblast [2]; [9],52%
same,Population Tubulin-Different-Phenotype (%),Fibroblast [2]; [9],42%
same,Total Cell Count,Fibroblast [2]; [9],833
same,Population Apoptotic (%),Fibroblast [2]; [10],84%
same,Population Fragmented Nuclei (%),Fibroblast [2]; [10],38%
same,Population Healthy Nuclei (%),Fibroblast [2]; [10],48%
same,Population Hoechst High Intensity Objects (%),Fibroblast [2]; [10],14%
same,Population Membrane Permeable-Phenotype (%),Fibroblast [2]; [10],4%
same,Population Mitochondria Different-Phenotype (%),Fibroblast [2]; [10],5%
same,Population Mitotic Cells (%),Fibroblast [2]; [10],15%
same,Population Normal (%),Fibroblast [2]; [10],85%
same,Population Pyknosed Nuclei (%),Fibroblast [2]; [10],12%
same,Population Tubulin-Different-Phenotype (%),Fibroblast [2]; [10],13%
same,Total Cell Count,Fibroblast [2]; [10],245
same,Population Apoptotic (%),Fibroblast [2]; [11],100%
same,Population Fragmented Nuclei (%),Fibroblast [2]; [11],69%
same,Population Healthy Nuclei (%),Fibroblast [2]; [11],28%
same,Population Hoechst High Intensity Objects (%),Fibroblast [2]; [11],50%
same,Population Membrane Permeable-Phenotype (%),Fibroblast [2]; [11],11%
same,Population Mitochondria Different-Phenotype (%),Fibroblast [2]; [11],16%
same,Population Mitotic Cells (%),Fibroblast [2]; [11],0%
same,Population Normal (%),Fibroblast [2]; [11],49%
same,Population Pyknosed Nuclei (%),Fibroblast [2]; [11],1%
same,Population Tubulin-Different-Phenotype (%),Fibroblast [2]; [11],22%
same,Total Cell Count,Fibroblast [2]; [11],128
same,Population Apoptotic (%),Fibroblast [2]; [12],88%
same,Population Fragmented Nuclei (%),Fibroblast [2]; [12],50%
same,Population Healthy Nuclei (%),Fibroblast [2]; [12],40%
same,Population Hoechst High Intensity Objects (%),Fibroblast [2]; [12],43%
same,Population Membrane Permeable-Phenotype (%),Fibroblast [2]; [12],1%
same,Population Mitochondria Different-Phenotype (%),Fibroblast [2]; [12],0%
same,Population Mitotic Cells (%),Fibroblast [2]; [12],11%
same,Population Normal (%),Fibroblast [2]; [12],56%
same,Population Pyknosed Nuclei (%),Fibroblast [2]; [12],8%
same,Population Tubulin-Different-Phenotype (%),Fibroblast [2]; [12],5%
same,Total Cell Count,Fibroblast [2]; [12],552
same,Population Apoptotic (%),Fibroblast [2]; [13],90%
same,Population Fragmented Nuclei (%),Fibroblast [2]; [13],36%
same,Population Healthy Nuclei (%),Fibroblast [2]; [13],3%
same,Population Hoechst High Intensity Objects (%),Fibroblast [2]; [13],35%
same,Population Membrane Permeable-Phenotype (%),Fibroblast [2]; [13],20%
same,Population Mitochondria Different-Phenotype (%),Fibroblast [2]; [13],5%
same,Population Mitotic Cells (%),Fibroblast [2]; [13],9%
same,Population Normal (%),Fibroblast [2]; [13],64%
same,Population Pyknosed Nuclei (%),Fibroblast [2]; [13],59%
same,Population Tubulin-Different-Phenotype (%),Fibroblast [2]; [13],25%
same,Total Cell Count,Fibroblast [2]; [13],821
same,Population Apoptotic (%),Fibroblast [2]; [14],67%
same,Population Fragmented Nuclei (%),Fibroblast [2]; [14],35%
same,Population Healthy Nuclei (%),Fibroblast [2]; [14],51%
same,Population Hoechst High Intensity Objects (%),Fibroblast [2]; [14],14%
same,Population Membrane Permeable-Phenotype (%),Fibroblast [2]; [14],6%
same,Population Mitochondria Different-Phenotype (%),Fibroblast [2]; [14],3%
same,Population Mitotic Cells (%),Fibroblast [2]; [14],32%
same,Population Normal (%),Fibroblast [2]; [14],85%
same,Population Pyknosed Nuclei (%),Fibroblast [2]; [14],13%
same,Population Tubulin-Different-Phenotype (%),Fibroblast [2]; [14],9%
same,Total Cell Count,Fibroblast [2]; [14],299
same,Population Apoptotic (%),Fibroblast [2]; [15],100%
same,Population Fragmented Nuclei (%),Fibroblast [2]; [15],70%
same,Population Healthy Nuclei (%),Fibroblast [2]; [15],28%
same,Population Hoechst High Intensity Objects (%),Fibroblast [2]; [15],53%
same,Population Membrane Permeable-Phenotype (%),Fibroblast [2]; [15],31%
same,Population Mitochondria Different-Phenotype (%),Fibroblast [2]; [15],18%
same,Population Mitotic Cells (%),Fibroblast [2]; [15],0%
same,Population Normal (%),Fibroblast [2]; [15],46%
same,Population Pyknosed Nuclei (%),Fibroblast [2]; [15],1%
same,Population Tubulin-Different-Phenotype (%),Fibroblast [2]; [15],37%
same,Total Cell Count,Fibroblast [2]; [15],122
